We go through 38 compounds from ChEMBL document CHEMBL1140407, “Design and synthesis of tricyclic corticotropin-releasing factor-1 antagonists” (J Med Chem, 2005).

Structures are written as SMILES.

The first experiment deals with T1, Corticotropin-releasing factor receptor 1 (Homo sapiens, UniProt P34998).
T1 sequence (P34998 whole entry): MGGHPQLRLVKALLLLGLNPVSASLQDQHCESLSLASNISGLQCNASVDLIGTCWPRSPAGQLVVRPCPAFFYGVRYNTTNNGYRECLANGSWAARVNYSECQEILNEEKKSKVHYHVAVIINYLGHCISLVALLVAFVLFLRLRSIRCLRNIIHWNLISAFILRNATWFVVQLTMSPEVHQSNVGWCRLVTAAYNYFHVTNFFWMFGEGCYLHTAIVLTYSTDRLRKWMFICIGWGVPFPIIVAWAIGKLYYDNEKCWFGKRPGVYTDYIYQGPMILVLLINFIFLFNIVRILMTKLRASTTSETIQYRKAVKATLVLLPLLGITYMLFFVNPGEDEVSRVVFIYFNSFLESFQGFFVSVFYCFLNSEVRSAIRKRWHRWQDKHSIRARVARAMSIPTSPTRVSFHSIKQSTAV
As to the kind of experiment: Binding affinity for human corticotropin releasing factor receptor 1 expressed in LtK- cells using [125I]sauvagine. Type of experiment: cell-based.
Conditions: not given
A digest of the protocol:
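Buffer: DPBS with 10 mM MgCl2 and 2 mM EGTA, pH 7.4. Competitor 10 pM to 1 µM, run in duplicate, 2 h at room temperature. Bound ligand separated by vacuum filtration and counted by gamma counter. Nonspecific binding taken with excess unlabeled sauvagine. Ki from nonlinear curve fitting.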
The compound `CCCC(CCC)N1CCn2nc(-c3ccc(Cl)cc3Cl)c3nc(C)cc1c32` gave a Ki of 5.01 nM. Same read-out and setting: the value for `CC[C@H]1Cn2nc(-c3ccc(Cl)cc3C)c3nc(C)cc(c32)N1CC1CC1` was 7.94 nM. On the same count and under the same terms, then `CC[C@H]1Cn2nc(-c3ccc(Cl)cc3C(F)(F)F)c3nc(C)cc(c32)N1CC1CC1`, with 20 nM. Still for that read-out and setting: then `CC[C@H]1Cn2nc(-c3ccc(C(F)(F)F)cc3Cl)c3nc(C)cc(c32)N1CC1CC1`, with 3.98 nM; and `CC[C@H]1Cn2nc(-c3ccc(C)cc3Cl)c3nc(C)cc(c32)N1CC1CC1`, with 6.31 nM; and `CC[C@H]1Cn2nc(-c3ccc(Cl)cc3Cl)c3nc(C)cc(c32)N1CC(C)C`, with 15.8 nM. In turn, `CC[C@H]1Cn2nc(-c3ccc(Cl)cc3Cl)c3nc(C)cc(c32)N1CC` gave a Ki of 63.1 nM. The same measure, in the same setting: then `CCCCC(CCCC)N1CCn2nc(-c3ccc(Cl)cc3Cl)c3nc(C)cc1c32`, with 5.01 nM; and `Cc1cc2c3c(n1)c(-c1ccc(Cl)cc1Cl)nn3C[C@H](C)N2CC1CC1`, with 7.94 nM. Same read-out and setting: then `CC[C@H]1Cn2nc(-c3ccc(OC)cc3C)c3nc(C)cc(c32)N1CC1CC1`, with 10 nM; and `CC[C@@H]1Cn2nc(-c3ccc(Cl)cc3Cl)c3nc(C)cc(c32)N1CC1CC1`, with 126 nM; and `CC[C@H]1Cn2nc(-c3ccc(C(=O)OC)cc3Cl)c3nc(C)cc(c32)N1CC1CC1`, with 158 nM. The same measure, in the same setting: then `CC[C@H]1Cn2nc(-c3ccc(Cl)cc3Cl)c3nc(C)cc(c32)N1CCOC`, with 50.1 nM. The compound `CC[C@H]1Cn2nc(-c3ccc(Cl)cc3Cl)c3nc(C)cc(c32)N1` gave a Ki of 794 nM. Against the preceding compound, the Ki is about 16-fold higher. The compound `CC[C@H]1Cn2nc(-c3ccc(C(C)C)cc3C(F)(F)F)c3nc(C)cc(c32)N1CC1CC1` gave a Ki of 7.94 nM. Still for that read-out and setting: the value for `CC[C@H]1Cn2nc(-c3ccc(OC)cc3Cl)c3nc(C)cc(c32)N1CC1CC1` was 3.98 nM; that for `CC[C@H]1Cn2nc(-c3ccc(F)cc3Cl)c3nc(C)cc(c32)N1CC1CC1` was 12.6 nM; that for `CCCCN1c2cc(C)nc3c(-c4ccc(Cl)cc4Cl)nn(c23)C[C@@H]1CC` was 6.31 nM. Still for that read-out and setting: the value for `Cc1cc2c3c(n1)c(-c1ccc(Cl)cc1Cl)nn3CCN2C1CCCCC1` was 158 nM; that for `CCCN1c2cc(C)nc3c(-c4ccc(Cl)cc4Cl)nn(c23)C[C@@H]1CC` was 31.6 nM. The same measure, in the same setting: then `Cc1cc2c3c(n1)c(-c1ccc(Cl)cc1Cl)nn3CCN2C(C)C`, with 79.4 nM; and `Cc1cc2c3c(n1)c(-c1ccc(Cl)cc1Cl)nn3C[C@H](c1ccccc1)N2CC1CC1`, with 10 nM; and `CC[C@H]1Cn2nc(-c3ccc(Cl)cc3Cl)c3nc(C)cc(c32)N1Cc1ccccc1`, with 158 nM. Take `CC[C@H]1Cn2nc(-c3ccc(Cl)cc3OC)c3nc(C)cc(c32)N1CC1CC1`: affinity was put at a Ki of 25.1 nM.

Regarding `CC[C@H]1Cn2nc(-c3ccc(C(F)(F)F)cc3C(F)(F)F)c3nc(C)cc(c32)N1CC1CC1`, the Ki was 7.94 nM. This Ki is about 3.2-fold lower than that of the compound before. On the same count and under the same terms, the value for `Cc1cc2c3c(n1)c(-c1ccc(Cl)cc1Cl)nn3CCN2CC1CC1` was 79.4 nM. In turn, `Cc1cc2c3c(n1)c(-c1ccc(Cl)cc1Cl)nn3CCN2CC(C)C` had a Ki of 398 nM. Consider `Cc1cc2c3c(n1)c(-c1ccc(Cl)cc1Cl)nn3C[C@H](C(C)C)N2CC1CC1`, for which affinity was put at a Ki of 5.01 nM. Still for that read-out and setting: then `CC[C@H]1Cn2nc(-c3ccc(OC)cc3C(F)(F)F)c3nc(C)cc(c32)N1CC1CC1`, with 7.94 nM; and `CCC[C@H]1Cn2nc(-c3ccc(Cl)cc3Cl)c3nc(C)cc(c32)N1CC1CC1`, with 3.98 nM; and `CC[C@H]1Cn2nc(-c3ccc(Cl)cc3Cl)c3nc(C)cc(c32)N1CC1CCC1`, with 20 nM. Turning to `CC[C@H]1Cn2nc(-c3ccc(Cl)cc3F)c3nc(C)cc(c32)N1CC1CC1`, the Ki was 50.1 nM.

On to `CC[C@H]1Cn2nc(-c3ccc(C)cc3C)c3nc(C)cc(c32)N1CC1CC1`, for which the Ki was 12.6 nM. Same read-out and setting: the value for `CCC(CC)N1CCn2nc(-c3ccc(Cl)cc3Cl)c3nc(C)cc1c32` was 3.98 nM; that for `CCC(COC)N1CCn2nc(-c3ccc(Cl)cc3Cl)c3nc(C)cc1c32` (centres undefined) was 63.1 nM. As for `CCCN(CC1CC1)c1cc(C)nc2c(-c3ccc(Cl)cc3Cl)nn(C)c12`, the Ki is 1.58 nM. On the same count and under the same terms, the value for `CCCCN(CC)c1nc(C)nc2c1c(C)c(C)n2-c1c(C)cc(C)cc1C` [ANTALARMIN] was 2.51 nM.

The species named for a further experiment is Rattus norvegicus. As to the kind of experiment: In vitro Inhibition of CRF-stimulated ACTH release in rat anterior pituitary cells, upon 9 min incubation at 37 degree C. The following applies: Pituitary gland cell, 4 h, in the assay text read “4 h incubation” for “9 min incubation”. Type of experiment: functional, cell-based. A digest of the protocol: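 Pituitaries from 7-week-old female Sprague Dawley rats digested with collagenase (1.5 h, 37 °C), then neuraminidase (9 min, 37 °C). Cells cultured 2-3 days in 3% FCS/BBM-T at 40,000 cells/well. Antagonist (1 pM to 1 µM) added with 0.5 nM r/hCRF in BBM-T for 4 h at 37 °C. Medium ACTH measured by RIA.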
The compound `CC[C@H]1Cn2nc(-c3ccc(Cl)cc3Cl)c3nc(C)cc(c32)N1CC1CC1` had an IC50 of 126 nM.

The target in the next experiment is T1, Corticotropin-releasing factor receptor 1. The experiment can be described thus: In vitro inhibition of CRF-stimulated cAMP production in cell membranes expressing human CRF1 receptor. The format is functional, cell-based. The following applies: in the assay text read “whole cells” for “cell membranes”. A digest of the protocol:
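Live whole L-hCRF1 cells (LtK- cells expressing human CRF1 receptor) were plated at 100 000 cells/well the day before and washed with DPBS. Buffer was DMEM without phenol red with 1 mM IBMX. CRF plus antagonist at various concentrations were added for 30 min at 37 °C in 5% CO2. Total cAMP was read by chemiluminescent immunoassay and IC50 was obtained by nonlinear curve fitting.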
Consider `CC[C@H]1Cn2nc(-c3ccc(Cl)cc3Cl)c3nc(C)cc(c32)N1CC1CC1`, for which the IC50 was 79.4 nM.
